The values below come from ChEMBL document CHEMBL4339209, “Chemical modifications of imidazole-containing alkoxyamines increase C-ON bond homolysis rate: Effects on their cytotoxic properties in glioblastoma cells” (Bioorg Med Chem, 2019).

Calls of active or inactive are those of the source. The rule behind the calls is not given here.

Series [1] in a line: Stability in H2O/MeOH buffered with Na2CO3/NaHCO3 at pH 10.3 assessed as temperature. The class given is physicochemical. The following applies: buffer.
Series [2] can be described thus: n-octanol/phosphate buffered saline partition coefficient, log D of the compound at pH 7.4 by shake-flask method. The class given is physicochemical. Summed up:
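Shake-flask partition between pre-saturated n-octanol and PBS at pH 7.4. The aqueous phase was quantified by RP-HPLC on a 4.6 × 50 mm column, eluting with CH3CN/H2O (each with 0.1% TFA) from 10:90 to 100:0 over 10 min.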

Series [3] can be described thus: Dissociation constant, pKa of the compound in 1:1 v/v D2O/CD3OD by 1H-NMR spectrometric method. It is filed as physicochemical. Put shortly: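 Samples in D2O/CD3OD (1:1 v/v) were adjusted with DCl/NaOD to a series of pH* values, read on a meter calibrated with non-deuterated standards, and 1H-NMR was recorded at 400 MHz. Imidazole proton chemical shifts were plotted against pH* and fitted sigmoidally. The pKa* was converted by pH = 0.929 pH* + 0.42.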

Series [4] in a line: Half life in H2O/MeOH buffered with HCl/KCl at pH 2.2 in presence of alkyl radical scavenger TEMPOR by 31P[1H]-NMR analysis. The following applies: for half-life: H2O/MeOH buffered with HCl/KCl; for t1/2: buffer. It is filed as physicochemical.
The nature of series [5]: Half life in H2O/MeOH buffered with HEPES/NaCl at pH 7.4 in presence of alkyl radical scavenger TEMPOR by 31P[1H]-NMR analysis. The class given is physicochemical. The following applies: for half-life: H2O/MeOH buffered with HEPES/NaCl; for t1/2: buffer.
A short description of series [6]: Stability in H2O/MeOH buffered with HCl/KCl at pH 2.2 assessed as temperature. The class given is physicochemical. The note with it: buffer.
Series [7] can be described thus: Half life in H2O/MeOH buffered with Na2CO3/NaHCO3 at pH 10.3 in presence of alkyl radical scavenger TEMPOR by 31P[1H]-NMR analysis. The class given is physicochemical. The following applies: for half-life: H2O/MeOH buffered with Na2CO3/NaHCO3, pH 10.3; for t1/2: buffer, pH 10.3.
Series [8] can be described thus: Stability in H2O/MeOH buffered with HEPES/NaCl at pH 7.4 assessed as temperature. The class given is physicochemical. The note with it: buffer.
Another series has as its system U-87 MG. The series can be described thus: Cytotoxicity against human U87MG cells assessed as reduction in cell survival measured after 72 hrs by MTT assay. It is filed as functional, cell-based, U-87MG ATCC. The following applies: for Activity: U-87MG ATCC. Put shortly:
(§1)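 MTT viability on 2D cultures, U87-MG in DMEM and U251-MG in EMEM with […], both with 10% FBS and Pen Strep. 5000 cells seeded, then 72 h exposure to 500, 250, 100, 50, 25, 10 and 5 μM (DMSO at most […]). MTT 0.5 mg/mL for 1 h, formazan in DMSO read at 550 nm. Survival as % of control. IC50 determined graphically. At least triplicate.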
(In general: Formazan colour is commonly taken as a measure of viable cells.)

Series [9] relates to U-251. Put plainly: Cytotoxicity against human U251MG cells assessed as reduction in cell survival measured after 72 hrs by MTT assay. The class given is functional, cell-based. Put shortly:
as §1

A short description of series [10]: Drug homolysis in H2O/MeOH buffered with HEPES/NaCl at pH 7.4 assessed as activation energy in presence of alkyl radical scavenger TEMPOR by 31P[1H]-NMR analysis.
A short description of series [11]: Drug homolysis in H2O/MeOH buffered with HEPES/NaCl at pH 7.4 assessed as rate constant by measuring nitroxide level in presence of alkyl radical scavenger TEMPOR by 31P[1H]-NMR analysis.
The test system of series [12] is U-251. Put plainly: Cytotoxicity against human U251MG cells assessed as reduction in cell survival at IC50 measured after 72 hrs in presence of alkyl radical scavenger troxerutin by MTT assay. The class given is functional, cell-based. Put shortly:
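U251-MG cells in EMEM (10% FBS, Pen Strep, […]) were exposed for 72 h to alkoxyamine together with an equal concentration of the alkyl radical scavenger troxerutin. Survival was read by MTT (0.5 mg/mL, 1 h, OD 550 nm) as % of control, and compared with alkoxyamine alone. At least triplicate.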

Series [13] can be described thus: Drug homolysis in DMSO assessed as activation energy in presence of alkyl radical scavenger TEMPOR by 31P[1H]-NMR analysis.
Series [14] is described as follows: Drug homolysis in DMSO/TsOH assessed as rate constant by measuring nitroxide level in presence of alkyl radical scavenger TEMPOR by 31P[1H]-NMR analysis.
Series [15] in a line: Drug homolysis in DMSO assessed as rate constant by measuring nitroxide level in presence of alkyl radical scavenger TEMPOR by 31P[1H]-NMR analysis.
Series [16] in a line: Drug homolysis in DMSO/TsOH assessed as activation energy in presence of alkyl radical scavenger TEMPOR by 31P[1H]-NMR analysis.
Series [17] can be described thus: Stability in DMSO/TsOH assessed as temperature. It is filed as physicochemical.
Series [18] is described as follows: Stability in DMSO assessed as temperature. It is filed as physicochemical.
[19] abbreviates: n-octanol/phosphate buffered saline, read-out: logD.
The mark [20] stands for this setting: 1:1 v/v D2O/CD3OD, read-out: pKa.

One may read the logD as lipophilicity at a set pH, counting ionised and neutral species. Usually pKa stands for the pH at which an ionisable group is half protonated. As usually defined, the half-life is the time in which the quantity being followed falls by half. By IC50 is commonly meant the concentration at which inhibition is half-maximal. As to `CCOP(=O)(OCC)C(N(OC(C)c1c[nH]cn1)C(C)(C)C)C(C)(C)C` (stereo in doubt; form 1), the T in series [1], in series [6] and in series [8] was 80 °C in each case. Further, in series [2] (setting [19]), the pH-dependent lipophilicity (logD) came to 3.7. The pKa in [3] (setting [20]) is 6.11. For the same compound, the half-life in series [4] was 103 h; in series [5] it was 288 h; in [7], 408 h. For the same compound, the IC50 in the series with U-87 MG was 25 to 380 µM.

On to `CCOP(=O)(OCC)C(N(OC(C)c1ncc[nH]1)C(C)(C)C)C(C)(C)C` (stereo in doubt; form 2), for which the T in series [1] stood at 80 °C; in series [6], 60 °C; in [8] it was 70 °C. Further, the logD in [2] (setting [19]) was found to be 3.6. Besides, the pKa in series [3] (setting [20]) was 6.09. In addition, the results for the half-life in series [4], in [5] and in series [7] were 4 h, 60 h and 240 h, respectively. The IC50 with U-87 MG lay within 25 to 380 µM.

For the compound `CCOP(=O)(OCC)C(N(OC(C)c1c[nH]cn1)C(C)(C)C)C(C)(C)C` (stereo in doubt; form 2), the T in [1] was 70 °C. The logD in [2] (octanol/water) was 4. Besides, in the series on U-251 [9] (U-251, 72 h), the IC50 worked out at 20 µM. The compound also had a pKa in series [3] of 6.13. For the same compound, the t1/2 in series [4] turned out to be 190 h; in series [5], 312 h; in [7], 456 h.

Consider `CCOP(=O)(OCC)C(N(OC(C)n1cc[n+](C)c1)C(C)(C)C)C(C)(C)C` (stereo in doubt; form 2), for which the Activity result with U-251 [9] and in the series with U-87 MG was “Dose-dependent effect” each time. The Ea in [10] was 135 kJ/mol. For the same compound, in series [11], the Kdiss came to 2.84 ×10⁻⁵ /s. Moreover, the result in the series on U-251 [12] was Active.

Consider `CCOP(=O)(OCC)C(N(OC(C)n1ccnc1)C(C)(C)C)C(C)(C)C` (stereo in doubt; form 2), for which the Activity entry in the series on U-251 [9] and in the series with U-87 MG was “Dose-dependent effect” each time. Moreover, the Ea was found to be 145 kJ/mol in [13] and 141 kJ/mol in series [16]. The Kdiss was 2.45 ×10⁻³ /s in [14] and 8.02 ×10⁻⁴ /s in [15]. Besides, the result in the series with U-251 [12] was Active.

Take `CCOP(=O)(OCC)C(N(OC(C)n1ccnc1)C(C)(C)C)C(C)(C)C` (stereo in doubt; form 1) [listing 1 of 2 here]: in series [2] (setting [19]), the logD came to 3.4. Moreover, the pKa in series [3] (setting [20]) was found to be 5.62. Besides, the T in series [17] and in series [18] was 160 °C in each case. Further, the IC50 in the series on U-87 MG lay within 25 to 380 µM.

Regarding `CCOP(=O)(OCC)C(N(OC(C)n1ccnc1)C(C)(C)C)C(C)(C)C` (stereo in doubt; form 1) [listing 2 of 2 here], the Activity result in the series on U-251 [9] and in the series with U-87 MG was “Dose-dependent effect” in each case. In addition, the Ea in series [13] is 149 kJ/mol; in series [16], 143 kJ/mol. For the same compound, the Kdiss in [14] was determined as 1.44 ×10⁻³ /s; in [15], 2.69 ×10⁻⁴ /s. Besides, the result in the series on U-251 [12] was Active.

With `CCOP(=O)(OCC)C(N(OC(C)c1cn(C)cn1)C(C)(C)C)C(C)(C)C` (stereo in doubt; form 1), the T in series [1], in [6] and in series [8] was 80 °C in each case. In addition, in [2] (setting [19]), the logD came out at 3.5. In series [3] (setting [20]), the pKa was 6.76. Moreover, the t1/2 in series [4] was determined as 65 h. The half-life is 792 h in series [5] and 1560 h in series [7]. The IC50 with U-87 MG was 25 to 380 µM.

Regarding `CCOP(=O)(OCC)C(N(OC(C)c1nccn1C)C(C)(C)C)C(C)(C)C` (stereo in doubt; form 1), the T was found to be 80 °C in series [1], 60 °C in series [6] and 70 °C in series [8]. Besides, the logD in series [2] (setting [19]) turned out to be 3.4. In addition, in [3] (setting [20]), the pKa was found to be 6.28. Besides, the half-life in series [4] amounted to 2.4 h. Moreover, the t1/2 in series [5] is 31 h; in [7] it was 130 h. In the series with U-87 MG, the IC50 lay within 25 to 380 µM.

Take `CCOP(=O)(OCC)C(N(OC(C)n1cc[n+](C)c1)C(C)(C)C)C(C)(C)C` (stereo in doubt; form 1): the Activity entry in the series on U-251 [9] and with U-87 MG was “Dose-dependent effect” in each case. For the same compound, the Ea in series [10] was determined as 135 kJ/mol. Further, the Kdiss in series [11] was 2.84 ×10⁻⁵ /s. In the series with U-251 [12], the outcome was Active.
